Measured values gathered from unrelated publications.
BCHE: Cholinesterase (BCHE, Equus caballus, UniProt P81908)
SRPK2: SRSF protein kinase 2 (SRPK2, Homo sapiens, UniProt P78362)

CCN(CC)CCCC[C@H](NC(=O)[C@H](CC(C)C)NC(=O)[C@H](C)NC(=O)[C@H](Cc1ccccc1)NC(=O)c1ccc(C(C)(C)C)cc1)C(=O)N[C@@H](CO)C(=O)OC
ΔTm (Peregrin, bromodomain (BRPF1, Homo sapiens, UniProt P55201); thermal stability; DSF; 25 µM): 0.47 °C

C#Cc1n[nH]c2c(-c3cn([C@@H](C)c4ccccn4)c(=O)[nH]c3=O)cc(F)cc12
inhibition (Serine/threonine-protein kinase Nek2 (NEK2, Homo sapiens, UniProt P51955); enzyme activity; inhibitor; 0.1 µM): 12%

COc1cc2c(cc1OC)C(=O)N(Cc1cnc3c(c1)OCCN3C)C2
inhibition (BCHE; enzyme activity; inhibitor; Ellman; 1 µM): 13.6%

Cc1nn(C)cc1-c1nc2c(N3CCN(Cc4ccc(Cl)cc4)CC3)c(Cl)cnc2[nH]1
remaining binding (Dual specificity mitogen-activated protein kinase kinase 3 (MAP2K3, Homo sapiens, UniProt P46734); binding; competition with immobilised ligand; 1 µM): 100%

Cn1cc(-c2cc(F)cc(N3CCn4c(cc5c4CCCC5)C3=O)c2CO)cc(Nc2ccc(N3CCN(C4COC4)CC3)cn2)c1=O
inhibition (SRPK2; enzyme activity; inhibitor; 0.1 µM): 3%

COc1ncccc1-c1cnn2ccc(N3CCN(C(=O)OC(C)C)CC3)nc12
remaining binding (SRPK2; binding; competition with immobilised ligand; 1 µM): 28%

CS(=O)(=O)c1ccc(-c2ncccc2-c2nc3ccccc3s2)cc1
inhibition (Prostaglandin G/H synthase 1 (PTGS1, Ovis aries, UniProt P05979); enzyme activity; inhibitor; absorbance; 10 µM): 21.5%

COc1cc2c(cc1OC)C(=O)N(Cc1ccccn1)C2
inhibition (BCHE; enzyme activity; inhibitor; Ellman; 1 µM): -8.8%

Nc1ncc(-c2nc(N3CCOCC3)nc(N3CCOCC3)n2)c(C(F)F)n1
remaining binding (Mitogen-activated protein kinase kinase kinase 6 (MAP3K6, Homo sapiens, UniProt O95382); binding; competition with immobilised ligand; 10 µM): 76%

COc1cc2c(cc1OC)C(=O)N(CC1CCNCC1)C2
inhibition (BCHE; enzyme activity; inhibitor; Ellman; 1 µM): 6.8%

O=P(O)(O)O[C@H]1O[C@H](CO)[C@@H](O)[C@H](O)[C@H]1O
Km (Glycogen phosphorylase, muscle form (PYGM, Oryctolagus cuniculus, UniProt P00489); enzyme activity; substrate): 920 µM

COc1cc2c(cc1OC)C(=O)N(CC1CCN(Cc3ccccn3)CC1)C2
inhibition (BCHE; enzyme activity; inhibitor; Ellman; 1 µM): 5.4%

C[C@]12CC[C@@H]3c4ccc(OC(=O)N(CCCl)CCCl)cc4CC[C@H]3[C@@H]1CC[C@@H]2OP(=O)(O)O
koff (Tyrosine-protein phosphatase non-receptor type 11 (PTPN11, Homo sapiens, UniProt Q06124); binding; SPR): 0.02 s⁻¹
